Experimental data taken from article PMC4878416 (Diabetes, 2016).

What was measured:
DYRK1B = DYRK1B (Homo sapiens, UniProt Q9Y463); experiment: Human kinome profiling, DYRK1B; assay type: biochemical
In short: (§1)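 Human kinases profiled by commercial providers under their standard protocols; ATP within 15 μmol/L of the apparent KM for each enzyme.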

human β-cells = experiment: EdU incorporation proliferation assay in dissociated human islet cells; assay type: cell-based
In short: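 Human islets dissociated in Accutase (5,000 IEQ/mL, 37°C, 20 min), resuspended in CMRL complete medium and seeded at ~30,000 (96-well) or ~15,000 (384-well) cells per well. EdU was present throughout the 6-day treatment, including FK506 cotreatment. Cells were fixed (3% PFA), permeabilised (0.2% Triton X-100) and stained for C-peptide and DAPI. EdU+ β-cells were scored by automated imaging and manually; 4 wells, 9 fields each; mean ± SD; two-tailed t test vs DMSO.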

CLK1 = CLK1 (Homo sapiens, UniProt P49759); experiment: Human kinome profiling, CLK1; assay type: biochemical
In short: as §1

DYRK2 = biological target: T1, DYRK2 (Homo sapiens, UniProt Q92630); experiment: Human kinome profiling, DYRK2; assay type: biochemical
T1 sequence (Q92630 1-601): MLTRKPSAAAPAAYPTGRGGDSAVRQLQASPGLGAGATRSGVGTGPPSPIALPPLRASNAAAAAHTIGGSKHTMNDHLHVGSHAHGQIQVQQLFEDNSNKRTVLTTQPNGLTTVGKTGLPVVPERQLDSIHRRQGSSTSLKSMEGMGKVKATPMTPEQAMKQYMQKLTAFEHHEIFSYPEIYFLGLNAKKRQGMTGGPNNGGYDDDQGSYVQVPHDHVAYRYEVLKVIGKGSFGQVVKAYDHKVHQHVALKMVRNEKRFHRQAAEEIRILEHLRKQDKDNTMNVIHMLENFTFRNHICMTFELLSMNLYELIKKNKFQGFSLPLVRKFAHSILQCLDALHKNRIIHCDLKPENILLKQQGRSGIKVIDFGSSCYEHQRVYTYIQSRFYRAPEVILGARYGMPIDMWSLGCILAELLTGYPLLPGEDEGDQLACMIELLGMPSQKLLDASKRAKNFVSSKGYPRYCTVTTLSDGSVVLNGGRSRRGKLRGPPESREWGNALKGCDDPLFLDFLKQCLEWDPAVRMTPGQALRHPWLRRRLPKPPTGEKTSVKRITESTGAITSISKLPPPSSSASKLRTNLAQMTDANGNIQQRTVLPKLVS
In short: as §1

[1] = system: α-cells of human islet grafts; experiment: α-cell proliferation in human islets grafted under the mouse kidney capsule; assay type: in vivo; conditions: 0.25 mg/kg/BW i.p. twice a week for 3 weeks

Chain of CLK1 (P49759 whole entry): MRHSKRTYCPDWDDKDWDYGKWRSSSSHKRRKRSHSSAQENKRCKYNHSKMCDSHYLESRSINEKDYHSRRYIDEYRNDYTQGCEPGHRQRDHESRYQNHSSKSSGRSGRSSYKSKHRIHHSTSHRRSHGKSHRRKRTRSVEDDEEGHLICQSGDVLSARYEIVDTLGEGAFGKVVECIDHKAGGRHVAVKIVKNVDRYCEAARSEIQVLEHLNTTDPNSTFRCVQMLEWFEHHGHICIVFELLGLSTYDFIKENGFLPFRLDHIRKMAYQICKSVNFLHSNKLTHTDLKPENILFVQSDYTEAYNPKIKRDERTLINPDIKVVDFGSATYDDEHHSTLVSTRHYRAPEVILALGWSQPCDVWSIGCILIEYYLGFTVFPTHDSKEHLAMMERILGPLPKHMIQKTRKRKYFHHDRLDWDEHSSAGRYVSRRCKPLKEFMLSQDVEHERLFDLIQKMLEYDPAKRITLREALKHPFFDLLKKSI
Chain of DYRK1B (Q9Y463 whole entry): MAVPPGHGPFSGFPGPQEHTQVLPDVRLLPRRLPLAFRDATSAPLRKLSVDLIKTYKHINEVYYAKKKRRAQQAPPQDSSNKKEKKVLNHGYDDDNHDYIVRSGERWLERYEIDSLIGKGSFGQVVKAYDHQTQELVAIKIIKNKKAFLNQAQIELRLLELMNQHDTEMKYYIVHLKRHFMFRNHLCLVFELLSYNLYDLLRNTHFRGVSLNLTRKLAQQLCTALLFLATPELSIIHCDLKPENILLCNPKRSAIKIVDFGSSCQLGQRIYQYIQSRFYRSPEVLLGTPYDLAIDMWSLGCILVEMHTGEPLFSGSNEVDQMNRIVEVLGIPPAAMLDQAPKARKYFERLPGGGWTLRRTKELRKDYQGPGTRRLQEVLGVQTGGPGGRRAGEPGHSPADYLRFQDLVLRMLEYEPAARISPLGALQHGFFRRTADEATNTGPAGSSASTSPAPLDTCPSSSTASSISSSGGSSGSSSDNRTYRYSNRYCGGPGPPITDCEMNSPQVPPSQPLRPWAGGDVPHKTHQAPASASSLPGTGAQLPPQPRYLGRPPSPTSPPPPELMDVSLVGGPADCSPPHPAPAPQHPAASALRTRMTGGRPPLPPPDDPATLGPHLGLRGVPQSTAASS

## Nc1ncnc2c1c(I)cn2[C@@H]1O[C@H](CO)[C@@H](O)[C@H]1O [5-IT, 5-iodotubercidin]
DYRK1B; 100 nmol/L
  remaining activity DYRK1B: < 10%
DYRK1B; read-out: IC50 DYRK1B, ATP within 15 μmol/L of apparent KM
  IC50: 10 nM
Human β-cells; 6-day treatment, islets pair-matched to the WS-3 test
  increase in β-cell proliferation in pair-matched islets: 20 fold
Human β-cells; 6 days of treatment
  concentration of maximal effect on β-cell proliferation: 1 µmol/L
Human β-cells; 6 days of treatment, dissociated human islet cells, maximal effect
  increase in β-cell proliferation (EdU incorporation): 10- to 12 fold
CLK1; 100 nmol/L
  remaining activity CLK1: < 10%
CLK1; read-out: IC50 CLK1, ATP within 15 μmol/L of apparent KM
  IC50: 36 nM
DYRK2; 100 nmol/L
  remaining activity DYRK2: < 10%
DYRK2; read-out: IC50 DYRK2, ATP within 15 μmol/L of apparent KM
  IC50: 6 nM
[1]
  α-cell proliferation in human islet grafts, treated vs nontreated: no significant alterations
